# In ChEMBL document CHEMBL1146375, “Synthetic studies on novel benzimidazolopeptides with antimicrobial, cytotoxic and anthelmintic potential” (2007):
# System: Escherichia coli
# Experiment: Antibacterial activity against Escherichia coli NCIM 2065 after 18 hrs by disc diffusion method
# Assay type: functional
# Settings: not given
# Summary of the method: (§1)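 Modified Kirby-Bauer disc diffusion. Plates inoculated with spore suspension (about 6 × 10⁴ spores mL^-1). Sterile 6 mm paper discs carried test samples at 10 mg mL^-1; ciprofloxacin disc as reference, DMF disc as negative control. Plates held 18 h at 37 °C. Inhibition zone diameters (mm) averaged over triplicate sets.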
row,SMILES,inhibition zone (IZ) [mm]
1,Cc1cc2nc(-c3c(I)cc(C(=O)N[C@@H](Cc4ccccc4)C(=O)N[C@H](C(=O)N4CCC[C@H]4C(=O)O)C(C)C)cc3I)[nH]c2cc1C,18
2,COC(=O)[C@@H]1CCCN1C(=O)[C@H](Cc1cnc[nH]1)NC(=O)c1cc(I)c(-c2nc3cc(C)c(C)cc3[nH]2)c(I)c1,17

# System: Candida albicans
# Experiment: Antifungal activity against Candida albicans MUCC 29 after 48 hrs by disc diffusion method
# Assay type: functional
# Settings: not given
# Summary of the method: (§2)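 Agar well diffusion on plates inoculated with spore suspension in normal saline from cultures on Sabouraud's broth. Wells punched and loaded with test samples or griseofulvin at 10 mg mL^-1, with DMSO as negative control. Incubated 48 h at 37 °C.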
row,SMILES,inhibition zone (IZ) [mm]
1,Cc1cc2nc(-c3c(I)cc(C(=O)N[C@@H](Cc4ccccc4)C(=O)N[C@H](C(=O)N4CCC[C@H]4C(=O)O)C(C)C)cc3I)[nH]c2cc1C,17
2,COC(=O)[C@@H]1CCCN1C(=O)[C@H](Cc1cnc[nH]1)NC(=O)c1cc(I)c(-c2nc3cc(C)c(C)cc3[nH]2)c(I)c1,16

# System: Escherichia coli
# Experiment: Antibacterial activity against Escherichia coli NCIM 2065 after 18 hrs by tube dilution method
# Assay type: functional
# Settings: NCIM 2065, 18 h
row,SMILES,MIC [µg/mL]
1,Cc1cc2nc(-c3c(I)cc(C(=O)N[C@@H](Cc4ccccc4)C(=O)N[C@H](C(=O)N4CCC[C@H]4C(=O)O)C(C)C)cc3I)[nH]c2cc1C,25
2,COC(=O)[C@@H]1CCCN1C(=O)[C@H](Cc1cnc[nH]1)NC(=O)c1cc(I)c(-c2nc3cc(C)c(C)cc3[nH]2)c(I)c1,12.5

# System: Staphylococcus aureus
# Experiment: Antibacterial activity against Staphylococcus aureus NCIM 2079 after 18 hrs by tube dilution method
# Assay type: functional
# Settings: NCIM 2079, 18 h
# Summary of the method: (§3)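 Tube dilution MIC. Stock diluted in sterile broth to seven concentrations from 200 to 3.1 […]. Each tube inoculated with one loopful of test bacterium and incubated 18 h at 37 °C. MIC read from presence or absence of growth.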
row,SMILES,MIC [µg/mL]
1,Cc1cc2nc(-c3c(I)cc(C(=O)N[C@@H](Cc4ccccc4)C(=O)N[C@H](C(=O)N4CCC[C@H]4C(=O)O)C(C)C)cc3I)[nH]c2cc1C,25
2,COC(=O)[C@@H]1CCCN1C(=O)[C@H](Cc1cnc[nH]1)NC(=O)c1cc(I)c(-c2nc3cc(C)c(C)cc3[nH]2)c(I)c1,12.5

# System: Pontoscolex corethrurus
# Experiment: Anthelmintic activity against Pontoscolex corethrurus ICARBC 408 assessed as mean death time
# Assay type: functional
# Settings: not given
# Summary of the method: (§4)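 Earthworms exposed to test suspensions at 2 mg mL−1, prepared by triturating compound with Tween 80 (0.5%) and distilled water, stirring 30 min, then diluting to 0.2% w/v. Mebendazole suspension was made the same way. Death was confirmed by moving worms into 50 °C warm water and looking for movement. Mean death time (min) taken from triplicate sets.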
row,SMILES,Time [min]
1,Cc1cc2nc(-c3c(I)cc(C(=O)N[C@@H](Cc4ccccc4)C(=O)N[C@H](C(=O)N4CCC[C@H]4C(=O)O)C(C)C)cc3I)[nH]c2cc1C,50.13
2,COC(=O)[C@@H]1CCCN1C(=O)[C@H](Cc1cnc[nH]1)NC(=O)c1cc(I)c(-c2nc3cc(C)c(C)cc3[nH]2)c(I)c1,29.58

# System: Microsporum audouinii
# Experiment: Antifungal activity against Microsporum audouinii MUCC 545 after 48 hrs by tube dilution method
# Assay type: functional
# Settings: not given
# Summary of the method: (§5)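 Tube dilution MIC as for bacteria (seven concentrations, 200–3.1 […]), with DMSO in place of DMF. Tubes inoculated with fungal culture and incubated 48 h at 37 °C. MIC read from presence or absence of growth.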
row,SMILES,MIC [µg/mL]
1,Cc1cc2nc(-c3c(I)cc(C(=O)N[C@@H](Cc4ccccc4)C(=O)N[C@H](C(=O)N4CCC[C@H]4C(=O)O)C(C)C)cc3I)[nH]c2cc1C,12.5
2,COC(=O)[C@@H]1CCCN1C(=O)[C@H](Cc1cnc[nH]1)NC(=O)c1cc(I)c(-c2nc3cc(C)c(C)cc3[nH]2)c(I)c1,25

# System: Staphylococcus aureus
# Experiment: Antibacterial activity against Staphylococcus aureus NCIM 2079 after 18 hrs by disc diffusion method
# Assay type: functional
# Settings: not given
# Summary of the method: as §1
row,SMILES,inhibition zone (IZ) [mm]
1,Cc1cc2nc(-c3c(I)cc(C(=O)N[C@@H](Cc4ccccc4)C(=O)N[C@H](C(=O)N4CCC[C@H]4C(=O)O)C(C)C)cc3I)[nH]c2cc1C,13
2,COC(=O)[C@@H]1CCCN1C(=O)[C@H](Cc1cnc[nH]1)NC(=O)c1cc(I)c(-c2nc3cc(C)c(C)cc3[nH]2)c(I)c1,11

# System: Trichophyton benhamiae
# Experiment: Antifungal activity against Trichophyton mentagrophytes MUCC 665 after 48 hrs by tube dilution method
# Assay type: functional, Arthroderma benhamiae
# Settings: not given
# Summary of the method: as §5
row,SMILES,MIC [µg/mL]
1,Cc1cc2nc(-c3c(I)cc(C(=O)N[C@@H](Cc4ccccc4)C(=O)N[C@H](C(=O)N4CCC[C@H]4C(=O)O)C(C)C)cc3I)[nH]c2cc1C,6
2,COC(=O)[C@@H]1CCCN1C(=O)[C@H](Cc1cnc[nH]1)NC(=O)c1cc(I)c(-c2nc3cc(C)c(C)cc3[nH]2)c(I)c1,6

# System: Pontoscolex corethrurus
# Experiment: Anthelmintic activity against Pontoscolex corethrurus ICARBC 408 assessed as mean paralyzing time
# Assay type: functional
# Settings: not given
# Summary of the method: (§6)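 Earthworms exposed to test suspensions at 2 mg mL^-1 (0.2% w/v), made by triturating compound with Tween 80 (0.5%) and distilled water, then mechanically stirred 30 min. Mebendazole suspension prepared alike as reference. Paralysis and death times recorded; death confirmed by no movement in 50 °C water. Means from triplicate sets.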
row,SMILES,Time [min]
1,Cc1cc2nc(-c3c(I)cc(C(=O)N[C@@H](Cc4ccccc4)C(=O)N[C@H](C(=O)N4CCC[C@H]4C(=O)O)C(C)C)cc3I)[nH]c2cc1C,34.13
2,COC(=O)[C@@H]1CCCN1C(=O)[C@H](Cc1cnc[nH]1)NC(=O)c1cc(I)c(-c2nc3cc(C)c(C)cc3[nH]2)c(I)c1,17.52

# System: Trichophyton benhamiae
# Experiment: Antifungal activity against Trichophyton mentagrophytes MUCC 665 after 48 hrs by disc diffusion method
# Assay type: functional, Arthroderma benhamiae
# Settings: not given
# Summary of the method: as §2
row,SMILES,inhibition zone (IZ) [mm]
1,Cc1cc2nc(-c3c(I)cc(C(=O)N[C@@H](Cc4ccccc4)C(=O)N[C@H](C(=O)N4CCC[C@H]4C(=O)O)C(C)C)cc3I)[nH]c2cc1C,13
2,COC(=O)[C@@H]1CCCN1C(=O)[C@H](Cc1cnc[nH]1)NC(=O)c1cc(I)c(-c2nc3cc(C)c(C)cc3[nH]2)c(I)c1,12

# System: not listed separately
# Experiment: Anthelmintic activity against Megascoplex konkanensis ICARBC 211 assessed as mean paralyzing time
# Assay type: functional
# Settings: not given
# Summary of the method: as §6
row,SMILES,TIME [h]
1,Cc1cc2nc(-c3c(I)cc(C(=O)N[C@@H](Cc4ccccc4)C(=O)N[C@H](C(=O)N4CCC[C@H]4C(=O)O)C(C)C)cc3I)[nH]c2cc1C,0.44
2,COC(=O)[C@@H]1CCCN1C(=O)[C@H](Cc1cnc[nH]1)NC(=O)c1cc(I)c(-c2nc3cc(C)c(C)cc3[nH]2)c(I)c1,0.229

# System: Eudrilus
# Experiment: Anthelmintic activity against Eudrilus sp. assessed as mean paralyzing time
# Assay type: functional
# Settings: not given
# Summary of the method: as §6
row,SMILES,Time [min]
1,Cc1cc2nc(-c3c(I)cc(C(=O)N[C@@H](Cc4ccccc4)C(=O)N[C@H](C(=O)N4CCC[C@H]4C(=O)O)C(C)C)cc3I)[nH]c2cc1C,27.1
2,COC(=O)[C@@H]1CCCN1C(=O)[C@H](Cc1cnc[nH]1)NC(=O)c1cc(I)c(-c2nc3cc(C)c(C)cc3[nH]2)c(I)c1,13.48

# System: Pseudomonas aeruginosa
# Experiment: Antibacterial activity against Pseudomonas aeruginosa NCIM 2034 after 18 hrs by tube dilution method
# Assay type: functional
# Settings: NCIM 2034, 18 h
# Summary of the method: as §3
row,SMILES,MIC [µg/mL]
1,Cc1cc2nc(-c3c(I)cc(C(=O)N[C@@H](Cc4ccccc4)C(=O)N[C@H](C(=O)N4CCC[C@H]4C(=O)O)C(C)C)cc3I)[nH]c2cc1C,12.5
2,COC(=O)[C@@H]1CCCN1C(=O)[C@H](Cc1cnc[nH]1)NC(=O)c1cc(I)c(-c2nc3cc(C)c(C)cc3[nH]2)c(I)c1,6

# System: Aspergillus niger
# Experiment: Antifungal activity against Aspergillus niger MUCC 177 after 48 hrs by disc diffusion method
# Assay type: functional
# Settings: not given
# Summary of the method: as §2
row,SMILES,inhibition zone (IZ) [mm]
1,Cc1cc2nc(-c3c(I)cc(C(=O)N[C@@H](Cc4ccccc4)C(=O)N[C@H](C(=O)N4CCC[C@H]4C(=O)O)C(C)C)cc3I)[nH]c2cc1C,15
2,COC(=O)[C@@H]1CCCN1C(=O)[C@H](Cc1cnc[nH]1)NC(=O)c1cc(I)c(-c2nc3cc(C)c(C)cc3[nH]2)c(I)c1,13

# System: not listed separately
# Experiment: Anthelmintic activity against Megascoplex konkanensis ICARBC 211 assessed as mean death time
# Assay type: functional
# Settings: not given
# Summary of the method: as §6
row,SMILES,TIME [h]
1,Cc1cc2nc(-c3c(I)cc(C(=O)N[C@@H](Cc4ccccc4)C(=O)N[C@H](C(=O)N4CCC[C@H]4C(=O)O)C(C)C)cc3I)[nH]c2cc1C,0.698
2,COC(=O)[C@@H]1CCCN1C(=O)[C@H](Cc1cnc[nH]1)NC(=O)c1cc(I)c(-c2nc3cc(C)c(C)cc3[nH]2)c(I)c1,0.379

# System: Microsporum audouinii
# Experiment: Antifungal activity against Microsporum audouinii MUCC 545 after 48 hrs by disc diffusion method
# Assay type: functional
# Settings: not given
# Summary of the method: as §2
row,SMILES,inhibition zone (IZ) [mm]
1,Cc1cc2nc(-c3c(I)cc(C(=O)N[C@@H](Cc4ccccc4)C(=O)N[C@H](C(=O)N4CCC[C@H]4C(=O)O)C(C)C)cc3I)[nH]c2cc1C,11
2,COC(=O)[C@@H]1CCCN1C(=O)[C@H](Cc1cnc[nH]1)NC(=O)c1cc(I)c(-c2nc3cc(C)c(C)cc3[nH]2)c(I)c1,9

# System: Candida albicans
# Experiment: Antifungal activity against Candida albicans MUCC 29 after 48 hrs by tube dilution method
# Assay type: functional
# Settings: not given
# Summary of the method: as §5
row,SMILES,MIC [µg/mL]
1,Cc1cc2nc(-c3c(I)cc(C(=O)N[C@@H](Cc4ccccc4)C(=O)N[C@H](C(=O)N4CCC[C@H]4C(=O)O)C(C)C)cc3I)[nH]c2cc1C,6
2,COC(=O)[C@@H]1CCCN1C(=O)[C@H](Cc1cnc[nH]1)NC(=O)c1cc(I)c(-c2nc3cc(C)c(C)cc3[nH]2)c(I)c1,6

# System: Eudrilus
# Experiment: Anthelmintic activity against Eudrilus sp. assessed as mean death time
# Assay type: functional
# Settings: not given
# Summary of the method: as §4
row,SMILES,Time [min]
1,Cc1cc2nc(-c3c(I)cc(C(=O)N[C@@H](Cc4ccccc4)C(=O)N[C@H](C(=O)N4CCC[C@H]4C(=O)O)C(C)C)cc3I)[nH]c2cc1C,44.1
2,COC(=O)[C@@H]1CCCN1C(=O)[C@H](Cc1cnc[nH]1)NC(=O)c1cc(I)c(-c2nc3cc(C)c(C)cc3[nH]2)c(I)c1,23.98

# System: Pseudomonas aeruginosa
# Experiment: Antibacterial activity against Pseudomonas aeruginosa NCIM 2034 after 18 hrs by disc diffusion method
# Assay type: functional
# Settings: not given
# Summary of the method: as §1
row,SMILES,inhibition zone (IZ) [mm]
1,Cc1cc2nc(-c3c(I)cc(C(=O)N[C@@H](Cc4ccccc4)C(=O)N[C@H](C(=O)N4CCC[C@H]4C(=O)O)C(C)C)cc3I)[nH]c2cc1C,24
2,COC(=O)[C@@H]1CCCN1C(=O)[C@H](Cc1cnc[nH]1)NC(=O)c1cc(I)c(-c2nc3cc(C)c(C)cc3[nH]2)c(I)c1,24

# System: Bacillus subtilis
# Experiment: Antibacterial activity against Bacillus subtilis NCIM 2063 after 18 hrs by tube dilution method
# Assay type: functional
# Settings: NCIM 2063, 18 h
# Summary of the method: as §3
row,SMILES,MIC [µg/mL]
1,Cc1cc2nc(-c3c(I)cc(C(=O)N[C@@H](Cc4ccccc4)C(=O)N[C@H](C(=O)N4CCC[C@H]4C(=O)O)C(C)C)cc3I)[nH]c2cc1C,6
2,COC(=O)[C@@H]1CCCN1C(=O)[C@H](Cc1cnc[nH]1)NC(=O)c1cc(I)c(-c2nc3cc(C)c(C)cc3[nH]2)c(I)c1,6

# System: Bacillus subtilis
# Experiment: Antibacterial activity against Bacillus subtilis NCIM 2063 after 18 hrs by disc diffusion method
# Assay type: functional
# Settings: not given
# Summary of the method: as §1
row,SMILES,inhibition zone (IZ) [mm]
1,Cc1cc2nc(-c3c(I)cc(C(=O)N[C@@H](Cc4ccccc4)C(=O)N[C@H](C(=O)N4CCC[C@H]4C(=O)O)C(C)C)cc3I)[nH]c2cc1C,17
2,COC(=O)[C@@H]1CCCN1C(=O)[C@H](Cc1cnc[nH]1)NC(=O)c1cc(I)c(-c2nc3cc(C)c(C)cc3[nH]2)c(I)c1,14
